Columns and labels:
Escherichia coli [1] = experiment: Antibacterial activity against Escherichia coli ATCC 25922 after 18 hrs in presence of NaCl by broth dilution method; format: functional; settings: ATCC 25922, 18 h
[2] = Cytotoxicity against mouse RAW264.7 cells assessed as cell viability at 2 to 64 uM after 24 hrs by MTT assay relative to control; format: cell-based; settings: read-out: Activity
Summary of the method: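 MTT viability assay. RAW264.7 or HEK293T cells at (1.0−2.0) × 10^5 per well were exposed to a peptide concentration series for 24 h at 37 °C in 5% CO2. MTT was then added at 0.5 mg/mL final for 4 h; formazan was dissolved in DMSO and read at 570 nm. Results average three independent trials.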

[3] = Antibacterial activity against Salmonella pullorum ATCC 7913 after 24 hrs; format: functional, Salmonella enterica subsp. enterica serovar Pullorum; settings: Salmonella enterica, ATCC 7913, 24 h
Summary of the method: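 Broth microdilution. Mid-log bacteria in MHB at a final (0.5−1) × 10^5 CFU/mL were mixed with equal volumes of peptide serially diluted in 0.2% BSA. Plates were incubated 24 h at 37 °C and read at A492. MIC is the lowest concentration inhibiting 95% of growth. Each test was repeated at least 3 times.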

Candida albicans [4] = experiment: Fungicidal activity against Candida albicans 14936 after 96 hrs; format: functional; settings: Candida albicans, 14936, 96 h; read-out: MFC99.9
Summary of the method: (§1)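 After the 48 h, 28 °C broth microdilution in MOPS-buffered RPMI 1640 (inoculum (0.5−1) × 10^3 CFU/mL), 50 μL from each well was plated on YM agar for a further 48 h at 28 °C. MFC is the lowest concentration killing at least 99.9% of cells. Triplicate, three biological replicates.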

Candida albicans [5] = experiment: Antifungal activity against Candida albicans cgmcc 2.2086 in presence of NH4Cl by broth dilution method; format: functional
Candida albicans [6] = experiment: Antifungal activity against Candida albicans cgmcc 2.2086 in presence of KCl by broth dilution method; format: functional
Staphylococcus aureus [7] = experiment: Antibacterial activity against Staphylococcus aureus ATCC 29213 after 24 hrs; format: functional; settings: ATCC 29213, 24 h
Summary of the method: (§2)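 Modified NCCLS broth microdilution. Mid-log bacteria at (0.5−1) × 10^5 CFU/mL in MHB were mixed 1:1 with peptide serially diluted in 0.2% BSA and incubated 24 h at 37 °C. Absorbance was read at 492 nm; MIC is the lowest concentration inhibiting 95% of growth. At least 3 repeats.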

Candida albicans [8] = experiment: Antifungal activity against Candida albicans SP3931 after 48 hrs by broth microdilution method; format: functional; settings: SP3931, 48 h
Summary of the method: (§3)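 Modified CLSI M27-A2 broth microdilution. Yeast at (0.5−1) × 10^3 CFU/mL in MOPS-buffered RPMI 1640 was mixed 1:1 with peptide serially diluted in 0.2% BSA and incubated 48 h at 28 °C. Absorbance was read at 492 nm; MIC is the lowest concentration inhibiting 95% of growth. Triplicate, three biological replicates.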

Candida albicans [9] = experiment: Fungicidal activity against fluconazole-resistant Candida albicans 56214 after 96 hrs; format: functional; settings: Candida albicans, 56214, 96 h; read-out: MFC99.9; summary of the method: as §1
Staphylococcus aureus [10] = experiment: Antibacterial activity against Staphylococcus aureus ATCC 25923 after 24 hrs; format: functional; settings: ATCC 25923, 24 h; summary of the method: as §2
Candida albicans [11] = experiment: Fungicidal activity against Candida albicans SP3931 after 96 hrs; format: functional; settings: SP3931, 96 h, read-out: MFC99.9; summary of the method: as §1
Candida albicans [12] = experiment: Antifungal activity against Candida albicans SP3902 after 48 hrs by broth microdilution method; format: functional; settings: SP3902, 48 h; summary of the method: as §3
Escherichia coli [13] = experiment: Antibacterial activity against Escherichia coli ATCC 25922 after 18 hrs in presence of KCl by broth dilution method; format: functional; settings: ATCC 25922, 18 h
Candida albicans [14] = experiment: Antifungal activity against fluconazole-resistant Candida albicans 56452 after 48 hrs by broth microdilution method; format: functional; settings: Candida albicans, 56452, 48 h; summary of the method: as §3
Candida albicans [15] = experiment: Antifungal activity against fluconazole-resistant Candida albicans 17546 after 48 hrs by broth microdilution method; format: functional; settings: Candida albicans, 17546, 48 h; summary of the method: as §3
Candida tropicalis = experiment: Antifungal activity against Candida tropicalis cgmcc 2.1975 after 48 hrs by broth microdilution method; format: functional; settings: cgmcc 2.1975, 48 h
Summary of the method: (§4)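 Modified CLSI M27-A2 broth microdilution. Yeast were suspended in MOPS-buffered RPMI 1640 at a final (0.5−1) × 10^3 CFU/mL and mixed 1:1 with peptide serially diluted in 0.2% BSA. Plates were incubated 48 h at 28 °C and read at A492. MIC is the lowest concentration giving 95% inhibition. Run in triplicate with three biological replicates.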

Escherichia coli [16] = experiment: Antibacterial activity against Escherichia coli ATCC 25922 after 18 hrs in presence of MgCl2 by broth dilution method; format: functional; settings: ATCC 25922, 18 h
[17] = system: Staphylococcus epidermidis; experiment: Bactericidal activity against Staphylococcus epidermidis ATCC 12228; format: functional; settings: read-out: MBC99.9
Summary of the method: (§5)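 Wells from the 24 h, 37 °C MHB microdilution plates (bacteria at a final (0.5−1) × 10^5 CFU/mL; peptide diluted in 0.2% BSA) were plated on agar and incubated overnight. MBC is the lowest concentration killing >99.9% of cells. Each test was reproduced at least 3 times.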

[18] = Bactericidal activity against Salmonella pullorum ATCC 7913; format: functional, Salmonella enterica subsp. enterica serovar Pullorum; settings: Salmonella enterica, read-out: MBC99.9; summary of the method: as §5
Candida albicans [19] = experiment: Antifungal activity against Candida albicans SP3903 after 48 hrs by broth microdilution method; format: functional; settings: SP3903, 48 h; summary of the method: as §3
Candida albicans [20] = experiment: Antifungal activity against Candida albicans cgmcc 2.2086 in presence of FeCl3 by broth dilution method; format: functional
Candida albicans [21] = experiment: Antifungal activity against fluconazole-resistant Candida albicans 56214 after 48 hrs by broth microdilution method; format: functional; settings: Candida albicans, 56214, 48 h; summary of the method: as §3
Candida parapsilosis [22] = experiment: Fungicidal activity against Candida parapsilosis cgmcc 2.3989 after 96 hrs; format: functional; settings: Lodderomyces parapsilosis, cgmcc 2.3989, 96 h; read-out: MFC99.9
Summary of the method: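 Wells from the 48 h, 28 °C RPMI 1640/MOPS microdilution plates were plated on YM agar and incubated a further 48 h at 28 °C. MFC is the lowest concentration killing at least 99.9% of cells. Run in triplicate with three biological replicates.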

Pichia kudriavzevii = experiment: Antifungal activity against Candida krusei cgmcc 2.1857 after 48 hrs by broth microdilution method; format: functional; settings: cgmcc 2.1857, 48 h; summary of the method: as §4
Escherichia coli [23] = experiment: Bactericidal activity against Escherichia coli ATCC 25922; format: functional; settings: read-out: MBC99.9; summary of the method: as §5
Escherichia coli [24] = experiment: Antibacterial activity against Escherichia coli ATCC 25922 after 18 hrs in presence of FeCl3 by broth dilution method; format: functional; settings: ATCC 25922, 18 h
Salmonella typhimurium = experiment: Bactericidal activity against Salmonella typhimurium ATCC 14028; format: functional, Salmonella enterica subsp. enterica serovar Typhimurium; settings: Salmonella enterica, read-out: MBC99.9; summary of the method: as §5
Candida albicans [25] = experiment: Fungicidal activity against fluconazole-resistant Candida albicans 17546 after 96 hrs; format: functional; settings: Candida albicans, 17546, 96 h; read-out: MFC99.9; summary of the method: as §1
Candida albicans [26] = experiment: Antifungal activity against Candida albicans cgmcc 2.2086 after 48 hrs by broth microdilution method; format: functional; settings: cgmcc 2.2086, 48 h; summary of the method: as §3
Candida parapsilosis [27] = experiment: Antifungal activity against Candida parapsilosis cgmcc 2.3989 after 48 hrs by broth microdilution method; format: functional; settings: Lodderomyces parapsilosis, cgmcc 2.3989, 48 h; summary of the method: as §4

Substance | MIC (Escherichia coli [1]) [µM] | viability at 24 h, up to 64 µM [2] [%] | MIC95 [3] [µM] | MFC (Candida albicans [4]) [µM] | MIC (Candida albicans [5]) [µM] | MIC (Candida albicans [6]) [µM] | MIC95 (Staphylococcus aureus [7]) [µM] | MIC95 (Candida albicans [8]) [µM] | MFC (Candida albicans [9]) [µM] | MIC95 (Staphylococcus aureus [10]) [µM] | MFC (Candida albicans [11]) [µM] | MIC95 (Candida albicans [12]) [µM] | MIC (Escherichia coli [13]) [µM] | MIC95 (Candida albicans [14]) [µM] | MIC95 (Candida albicans [15]) [µM] | MIC95 (Candida tropicalis) [µM] | MIC (Escherichia coli [16]) [µM] | MBC [17] [µM] | MBC [18] [µM] | MIC95 (Candida albicans [19]) [µM] | other results
H-RRLRLLLRLRR-NH2 | 4 | 70 to 80 | 2 | 8 | 8 | 32 | 16 | 8 | 8 | 4 | 16 | 4 | 4 | 4 | 8 | 2 | 2 | 4 | 8 | 2 | MIC (Candida albicans [20]): 8 µM; MIC95 (Candida albicans [21]): 4 µM; MFC (Candida parapsilosis [22]): 64 µM; MIC95 (Pichia kudriavzevii): 4 µM; MBC (Escherichia coli [23]): 4 µM; MIC (Escherichia coli [24]): 8 µM; MBC (Salmonella typhimurium): 4 µM; MFC (Candida albicans [25]): 16 µM; MIC95 (Candida albicans [26]): 8 µM; MIC95 (Candida parapsilosis [27]): 64 µM
H-RIIRRIRRIIR-NH2 | 16 | 70 to 80 | 16 | 8 | 16 | 64 | 64 | 16 | 16 | 32 | 32 | 16 | 16 | 8 | 16 | 1 | 16 | 32 | 64 | 4 | MIC (Candida albicans [20]): 16 µM; MIC95 (Candida albicans [21]): 8 µM; MFC (Candida parapsilosis [22]): > 64 µM; MIC95 (Pichia kudriavzevii): 4 µM; MBC (Escherichia coli [23]): 32 µM; MIC (Escherichia coli [24]): 16 µM; MBC (Salmonella typhimurium): 32 µM; MFC (Candida albicans [25]): 16 µM; MIC95 (Candida albicans [26]): 16 µM; MIC95 (Candida parapsilosis [27]): > 64 µM
H-RRFRFFFRFRR-NH2 | 4 | 70 to 80 | 2 | 4 | 4 | 16 | 4 | 4 | 8 | 8 | 8 | 4 | 4 | 4 | 2 | 1 | 2 | 4 | 4 | 2 | MIC (Candida albicans [20]): 4 µM; MIC95 (Candida albicans [21]): 4 µM; MFC (Candida parapsilosis [22]): 32 µM; MIC95 (Pichia kudriavzevii): 2 µM; MBC (Escherichia coli [23]): 4 µM; MIC (Escherichia coli [24]): 4 µM; MBC (Salmonella typhimurium): 8 µM; MFC (Candida albicans [25]): 2 µM; MIC95 (Candida albicans [26]): 4 µM; MIC95 (Candida parapsilosis [27]): 16 µM
